# CCR6 antag – antagonists of human CCR6 receptor; CHO-K1 CCR6 PathHunter beta-arrestin, luminescence, CCL20-stimulated; inhibition, % at 20 µM; AID 493098; hit rate 0.49% among 340,000; P51684;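 active means compounds whose inhibition of the agonist-driven luminescence signal at 20 µM reaches about 50%, limit read from the data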;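 further: cells stimulated with CCL20 at 14 nM final; plate controls were DMSO with CCL20 for no effect and DMSO without agonist for full effect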
# m5-HT2A agonist – activates the mouse 5-HT2A serotonin receptor | AID 624169 | CHO-K1 mHTR2A beta-arrestin complementation, luminescence; percent of 30 µM serotonin response | hit rate 0.66% among 360,000 | activation, % at 7.6 µM | P35363;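 active means activation above a run cutoff, the mean activation of all tested compounds plus 3 SD, cut at about 14% in these data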;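 further: 0% = plate median of compound wells and 100% = 30 µM serotonin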
# APJ antag – antagonists of human APJ apelin receptor; CHO-K1 APJ beta-arrestin complementation, luminescence; inhibition, % at 20 µM; hit rate 0.32% among 330,000; AID 2521;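 active means inhibition above about 40% at 20 µM, limit read from the data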;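 further: cells challenged with 10 nM apelin-13 agonist together with compound; plate controls were apelin-13 plus DMSO wells for no effect and DMSO wells lacking apelin-13 for full effect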
# APJ ag – APJ receptor agonism; P35414; CHO-K1 APJ PathHunter beta-arrestin, luminescence; 0% DMSO wells, 100% apelin; activation, % at 20 µM; hit rate 0.11% among 330,000;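 active means activation more than six SD over the plate average, tested at 20 µM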;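 further: 0% = DMSO alone and 100% = apelin-13 at 10 nM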
#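 Test system: CHO-K1 APJ beta-arrestin complementation cell line | Compound: Single test compound dose, 20 µM final, 1% DMSO | Incubation: Compound 90 min 25 °C, reagent 1 h | Measured by: beta-gal luminescence | Read-out basis: APJ–arrestin association signal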
# NTR1 ag – activates human neurotensin receptor 1; NTR1-U2OS beta-arrestin-GFP spot imaging, agonist mode; hit rate 0.17% among 330,000; P30989; activation, % at 20 µM; AID 493036;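 active means activation at or above 40% of the spot to cytoplasm intensity ratio, with at least 20 cells analyzed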;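 further: 0% = DMSO without peptide and 100% = 100 nM NTR1 peptide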
# Target sequence (P30989 whole entry, looked up): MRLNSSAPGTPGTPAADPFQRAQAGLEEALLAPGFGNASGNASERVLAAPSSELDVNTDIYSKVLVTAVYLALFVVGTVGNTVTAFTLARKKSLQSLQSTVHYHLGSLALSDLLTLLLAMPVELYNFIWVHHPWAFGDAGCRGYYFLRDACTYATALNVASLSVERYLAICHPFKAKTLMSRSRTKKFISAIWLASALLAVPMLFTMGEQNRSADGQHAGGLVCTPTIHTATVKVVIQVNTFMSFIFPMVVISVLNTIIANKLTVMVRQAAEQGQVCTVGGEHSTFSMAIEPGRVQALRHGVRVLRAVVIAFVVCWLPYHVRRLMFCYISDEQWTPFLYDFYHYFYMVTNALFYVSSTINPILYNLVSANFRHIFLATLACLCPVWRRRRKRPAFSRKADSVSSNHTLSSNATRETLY
# CXCR6 block – blocks human CXCR6 beta-arrestin recruitment; hit rate 0.36% among 360,000; inhibition, % at 20 µM; O00574; CHO-K1 PathHunter CXCR6 beta-arrestin, luminescence; in the data active means inhibition above about 34%, passing the limit was not always enough;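 further: antagonist mode with CXCL16 agonist at 10 nM final; 0% = 10 nM CXCL16 with DMSO and 100% = unstimulated wells without agonist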
# MOR ag counter – counter-screen for mouse HTR2A agonists: human mu opioid receptor agonists; shares compounds with m5-HT2A agonist; AID 624380; hit rate 5.3% among 2,300; activation, % at 9.3 µM; U2OS OPRM1 beta-arrestin PathHunter, luminescence; DMSO 0%, DAMGO 9.3 µM 100%;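 active means mean activation above the mean of DMSO-only wells plus 3 SD, cut at about 0.5% in these data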
# m5-HT2A ag conf – confirmation of mouse HTR2A serotonin receptor agonists; shares compounds with m5-HT2A agonist; CHO-K1 PathHunter beta-arrestin recruitment, luminescence; DMSO 0%, 30 µM serotonin 100%; activation, % at 7.6 µM; hit rate 19% among 2,300; AID 624381;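 active means mean activation across triplicates above the hit threshold derived in the original primary screen, cut at about 15% in these data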
# The depositor's hits bear a star; . = not tested or not shown. Hits are enriched below; roughly 1.5% of the tested compounds scored in any of these assays.
SMILES,CCR6 antag,m5-HT2A agonist,APJ antag,APJ ag,NTR1 ag,CXCR6 block,MOR ag counter,m5-HT2A ag conf
COc1ccccc1NC(=O)c1ccc(-c2ccc(Br)cc2)o1,12,31*,3,-2,6,-3,0,-3
COc1ccc(-c2[nH][nH]c(=O)c2NC(=O)c2ccc(C)cc2)cc1,.,-4,.,.,.,-4,.,.
O=C1CN(C(=O)c2ccc(F)cc2)c2ccccc2N1,4,-4,-26,-1,-1,-3,.,.
O=C1C=C(c2ccc(F)cc2OCc2ccccc2)C[C@@H](c2ccc(F)cc2)C1,20,16*,2,1,6,1,-1,-9
O=C(Nc1ccc2c(c1)OCO2)c1c[nH]c(=O)n(-c2ccc(F)cc2)c1=O,-5,15*,-1,-1,3,5,0,-5
OC(c1cccc(CN2CCCCC2)c1)c1ncc(-c2ccccc2Cl)[nH]1 (centres undefined),.,-7,.,.,.,6,.,.
CCNc1cc(=O)n(C)c(=O)n1C,-16,4,7,-1,0,3,.,.
COc1ccc(NC(=O)CCCNC(=O)c2ccc(Cl)cc2)cc1S(=O)(=O)N1CCOCC1,2,15*,.,.,.,-14,-1,-2
CC(C)Oc1ccc(C(=O)Nc2ccc(N3CCN(C(=O)c4ccco4)CC3)cc2)cc1,2,15*,28,1,1,-7,0,-2
CCc1cc(-c2n[nH]c(C)c2-c2ccccc2Cl)c(O)cc1OC,11,2,-11,-2,21,6,.,.
Cc1cc(Cl)ccc1OC(C)C(=O)NC(C)C1CCCO1 (centres undefined),7,16*,11,-6,0,6,0,-3
CCOc1cc(N2CCOCC2)c(OCC)cc1NC(=O)CN1C(=O)NC(CC)(c2ccc(F)cc2)C1=O (centres undefined),-5,15*,.,.,.,1,-1,1
C=CCN(c1ccccc1OC)S(=O)(=O)c1cccc(C(=O)Nc2nnc(C3CC3)s2)c1,7,0,-10,-2,0,4,.,.
O=C(CCCSCCCC(=O)NN=Cc1ccccc1)NN=Cc1ccccc1,16,-2,.,.,.,-1,.,.
COc1cc(C(CCN2CCOCC2)c2c(OC)cc(OC)c3c(-c4ccccc4)cc(=O)oc23)cc(OC)c1OC (centres undefined),18,-5,.,.,4,14,.,.
O=S(=O)(Nc1ccc(-c2csc(-c3ccccc3)n2)cc1)c1ccccc1,6,18*,-10,-1,23,-5,0,5
Cc1ccccc1NC(=O)c1c([N+](=O)[O-])cnn1C,-8,1,8,-1,0,3,.,.
CC(C)CN(C(=O)c1cccc([N+](=O)[O-])c1)c1c(N)n(CC(C)C)c(=O)[nH]c1=O,5,-7,20,1,-1,2,.,.
COc1ccc(Br)cc1S(=O)(=O)N(CC(=O)N1CCOCC1)c1ccccc1,5,2,-3,1,-2,1,.,.
Cc1cc(C)n(/N=C/c2ccc(O)cc2)c(=O)c1C#N,-3,20*,-1,-5,0,3,-1,-4
O=C1C(=O)c2ccccc2C(O)=C1c1cccc([N+](=O)[O-])c1,35,20*,32,-8,-1,18,-1,-5
O=C(Nc1ccc(Br)cc1Br)C1CC(=O)N(Cc2ccccc2)C1 (centres undefined),7,-1,19,-8,0,2,.,.
CC(=O)c1ccc(N2CCN(C(=O)c3cc(-c4ccncc4)nc4ccc(Cl)cc34)CC2)cc1,-2,15*,-30,18,8,-25,-1,-3
O=C(Cn1c(=O)cnc2ccccc21)N1CCN(S(=O)(=O)c2ccccc2Br)CC1,3,9,13,-1,-1,7,.,.
CCCC(=O)Nc1nc2ccc(OC)cc2s1,10,-2,11,-3,-2,-1,.,.
SMILES,CCR6 antag,m5-HT2A agonist,APJ antag,APJ ag,NTR1 ag,CXCR6 block,MOR ag counter,m5-HT2A ag conf
COc1cc(/C=C(/C#N)c2nc3ccccc3[nH]2)ccc1OCc1ccc(C(=O)O)o1,9,19*,20,-3,-1,6,1.7*,-2
CCN(C(=O)Cn1nc(C(=O)O)c2ccccc2c1=O)C1CCCCC1,6,3,9,-4,2,6,.,.
c1ccc2c(c1)[nH]c1c(N3CCSCC3)ncnc12,5,15*,8,3,-1,-12,0,-2
CC(C)CC(NC(=O)c1ccccc1)C(=O)OCC(=O)Nc1ccc(S(N)(=O)=O)cc1 (centres undefined),2,0,4,-2,-2,3,.,.
CC(=O)Nc1ccc(Nc2nc(C)c([N+](=O)[O-])c(N(C)c3ccccc3)n2)cc1,16,25*,5,-1,5,6,0,-5
Cc1ccc(S(=O)(=O)NCc2ccccc2)cc1C(=O)N(C)CC(=O)Nc1c(Cl)cccc1Cl,-7,6,12,5,1,0,.,.
COc1ccc(C(=O)NNC2=CC(=O)CC(C)(C)C2)cc1,-1,19*,-18,0,3,0,-1,1
O=C(C[n+]1ccccc1)N1CCCc2ccccc21,0,20*,4,-2,1,7,0,2
COc1ccc(/C(C)=N/NC(=O)c2ccc(CSc3nncn3C)cc2)cc1,6,0,9,-4,1,-4,.,.
COC(=O)c1sccc1NC(=O)Nc1ccccc1Cl,9,12,9,-3,-1,14,.,.
COc1ccccc1C(=O)NCCC(=O)NCC1CCCO1 (centres undefined),1,-2,4,-2,-2,2,.,.
Cc1cc(OC(=O)c2cccc(F)c2)c([N+](=O)[O-])c(=O)[nH]1,-3,15*,16,-4,1,2,0,-3
CCCOc1ccc(C2=CSC3=NCCN23)cc1,15,1,11,-2,0,-2,.,.
CC1=C(C(=O)N(C(C)C)C(C)C)CC(CC(=O)NCc2ccco2)C(=O)N1CCCN1CCCC1=O (centres undefined),.,3,.,.,.,2,.,.
CC(=O)N1CCN(C(=S)NC(=O)c2ccc(S(=O)(=O)N3CCOCC3)cc2)CC1,4,16*,33,1,-1,-7,-1,-3
CCOc1ccc(S(=O)(=O)NCCC(=O)NCc2ccc(OC)c(OC)c2)cc1,6,14*,-1,-4,2,3,1.5*,8

# Screens deposited in PubChem BioAssay by several laboratories.
